Source: PubChem BioAssay (The Scripps Research Institute Molecular Screening Center)
An excerpt weighted towards active compounds, which were near 1.4% of everything screened.
FID counter – counter-screen for HCV NS3 helicase inhibitors: DNA intercalator displacement. 0.17% of 290,000 active. inhibition, % at 7.9 µM. DNA fluorescent intercalator displacement, fluorescence; in the data active means inhibition above about 37%;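 further: higher means more ethidium bromide displaced from hairpin DNA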
PLC-beta3 inh – PLC-beta3 (human) inhibition, primary screen; inhibition, % at 12.2 µM; Purified PLC-beta3, fluorogenic substrate, fluorescence; Q01970; 0.18% of 370,000 active; in the data active means inhibition above about 11%
DDE Tn7 FP inh – inhibitors of Tn7 peptide binding to human fibrin DD(E); 0.13% of 370,000 active; P02675; AID 720508; inhibition, % at 8.3 µM; FP displacement of FITC-Tn7 peptide from fibrin DD(E); 0% = median of compound wells per plate;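 active means inhibition above the mean of compounds falling within the control limits plus 3 SD of them, cut at about 14% in these data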
Target sequence (P02675 whole entry, looked up): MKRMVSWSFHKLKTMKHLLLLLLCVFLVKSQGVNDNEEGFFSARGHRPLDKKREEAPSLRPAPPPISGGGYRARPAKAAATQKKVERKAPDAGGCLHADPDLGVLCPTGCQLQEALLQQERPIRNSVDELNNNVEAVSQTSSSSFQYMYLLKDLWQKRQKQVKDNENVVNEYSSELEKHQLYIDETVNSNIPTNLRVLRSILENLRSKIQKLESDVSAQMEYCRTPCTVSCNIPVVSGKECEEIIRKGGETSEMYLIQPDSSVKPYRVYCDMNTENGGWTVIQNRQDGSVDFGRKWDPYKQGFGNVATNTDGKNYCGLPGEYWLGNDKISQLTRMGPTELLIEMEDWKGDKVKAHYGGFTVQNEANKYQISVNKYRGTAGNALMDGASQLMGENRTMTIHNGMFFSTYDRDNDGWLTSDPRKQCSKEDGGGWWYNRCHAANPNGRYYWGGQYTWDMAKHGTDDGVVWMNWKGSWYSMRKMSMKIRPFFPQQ
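Test system: human clot-derived fibrin DD(E) complex / Quantity: 2 µM final DD(E) protein / Incubation: 10 min plus 3 h, room temperature / Measured by: fluorescence polarization / Benchmarks: high control of 10 µM Aha-Tn7 peptide / Replicates: singlicate testing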
PLCg1 inh – PLC-gamma1 (human) inhibition, primary screen. purified PLC-gamma1, fluorogenic substrate, fluorescence. inhibition, % at 12.2 µM. 0.84% of 370,000 active. AID 720700; in the data active means inhibition above about 9.5%
DDE Tn6 FP inh – disrupts Tn6 cyclic peptide binding to fibrin D-Dimer-E complex; 0.21% of 370,000 active; Fibrin DD(E) TRITC-Tn6 fluorescence polarization displacement; inhibition, % at 8.3 µM; AID 720509;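 active means inhibition above a per-campaign cutoff: mean of compounds within control limits plus 3 SD, cut at about 15% in these data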
A number is an active result; – = inactive; · = no result shown.

SMILES	FID counter	PLC-beta3 inh	DDE Tn7 FP inh	PLCg1 inh	DDE Tn6 FP inh
CCN(CC)c1cccc(OC2=NS(=O)(=O)c3ccccc32)c1	–	–	–	–	111
CCOc1ccc(C2NCCc3cc(OC)c(OC)cc32)cc1OC (configuration not stated)	–	–	–	–	–
Cc1csc(NC(=O)CSc2nnc(-c3ccncc3)o2)n1	–	–	–	–	17
Cc1cc(N2CCN(C)CC2)nc2ccc(NC(=S)N3CCN(c4ccc(Cl)cc4)CC3)cc12	46	–	–	–	–
CC=Cc1cc2c(c(=O)o1)C(=O)C(O)C(C)O2 (configuration not stated)	·	–	–	–	–
C=CCNC(=O)c1ccc(C2SCC(=O)N2Cc2ccccc2)cc1 (configuration not stated)	–	–	–	–	–
COc1ccc2c3c(cccc13)C(=O)CC2	–	–	21	–	36
Cc1cc(/C=N/NC(N)=S)c(O)c(/C=N/NC(N)=S)c1	–	–	43	–	–
Cc1cccc2sc(NC(=O)C3CCN(S(=O)(=O)c4cc([N+](=O)[O-])ccc4Cl)CC3)nc12	–	–	–	–	–
CC(C)C[C@@H](CN1CCC[C@@H]1CN1C(=O)C(=O)NC[C@@H]1Cc1ccccc1)N1C[C@H](Cc2ccccc2)N(CC2CCCCCC2)C(=O)C1=O	·	13	–	–	–
O=C(Oc1ccccc1)c1cccc(COC(=O)c2cnccn2)c1	–	–	–	–	–
Cc1ccccc1NC(=O)CCS(=O)(=O)c1ccccc1	·	–	–	–	–
COC(=O)c1cccc(NC(=O)c2ccc[n+]([O-])c2)c1	–	–	–	11	–
CC1(C)CC(N2CCC(=O)N(C3CC(C)(C)NC(C)(C)C3)C2)CC(C)(C)N1	37	–	–	–	–
CCOC(=O)c1c(NC(=O)Cc2ccccc2)sc2c1CC(C)(C)NC2(C)C	–	–	–	–	–
CC(NCC(O)c1ccc([N+](=O)[O-])cc1)C12CC3CC(CC(C3)C1)C2 (configuration not stated)	38	–	–	–	–
COc1ccc(Cl)cc1S(=O)(=O)N1CCC(C(=O)NCC2CCCO2)CC1 (configuration not stated)	–	–	–	–	–
CCCCCCCCCCCCCCCC[n+]1ccc(/C=N/O)cc1	–	–	–	17	–
Cc1ccc(C(=O)C2C(=O)c3ccccc3C2=O)cc1	–	–	–	–	–
CNC(=O)OCN1C(=O)C2CC=CCC2C1=O (configuration not stated)	·	–	–	–	–
Brc1ccc(OCCCCCN2CCOCC2)cc1	–	–	–	9.7	–
COc1ccc(Cl)cc1NC(=O)C/C(C)=N/NC(=O)c1ccccc1[N+](=O)[O-]	–	–	–	–	–
CC(=O)Nc1cccc(NC(=O)c2ccc3[nH]c(C)c(C)c3c2)c1	–	–	–	–	–
N#Cc1ccc(CC(=O)c2ccccc2)[nH]c1=O	·	–	–	–	17
CC(C)C[C@H]1CN([C@@H](Cc2ccc(O)cc2)CN2CCC[C@@H]2CN2C(=O)C(=O)NC[C@@H]2Cc2ccccc2)C(=O)C(=O)N1CC1CCCCC1	·	–	–	13	–
SMILES	FID counter	PLC-beta3 inh	DDE Tn7 FP inh	PLCg1 inh	DDE Tn6 FP inh
COc1ccc(NC(=O)C2CCCN(S(=O)(=O)c3ccccc3)C2)c(OC)c1 (configuration not stated)	–	–	–	12	–
COc1ccc(OC)c(CN2CCN(C(=O)c3cccc4ccccc34)CC2)c1	–	–	–	13	–
Cc1cc(OC(=O)c2ccc3ccccc3c2)c([N+](=O)[O-])c(=O)[nH]1	–	–	–	–	–
Cc1ccc2c(c1)c1c3n2CCN(CC(N)=O)C3CCC1 (configuration not stated)	–	–	–	–	–
COc1ccccc1NS(=O)(=O)c1cc(NC(=O)CCNC(C)=O)ccc1C	–	–	–	–	–
CNC[C@H](CC1CCCCC1)NC[C@H](Cc1ccccc1)NCCC12CC3CC(CC(C3)C1)C2	–	–	–	10.0	–
Cc1cccc(N2CCN(C(=S)Nc3ccc4nc(N5CCN(C)CC5)cc(C)c4c3)CC2C)c1 (configuration not stated)	47	–	–	–	–
CN(C)CCN(Cc1ccco1)C(=O)c1oc2ccccc2c1NC(=O)COc1ccccc1	38	–	–	–	–
O=C1CCCC2=C1C(c1ccccc1)CC(=O)N2c1ccccc1 (configuration not stated)	–	–	–	–	–
CCN1CCCC1CNC(=O)C1CCN(Cc2nc(-c3cccc(Br)c3)oc2C)CC1 (configuration not stated)	39	·	·	·	·
CN(C)CCCN(Cc1cc2cc3c(cc2[nH]c1=O)OCO3)C(=S)Nc1ccccc1	47	–	–	–	–
Cc1ccc2c(c1)c1c3n2CCN(CC(O)CNC(C)C)C3CCC1 (configuration not stated)	45	–	–	–	–
Cc1cc(NC(=O)c2cccs2)ncc1NC(=O)c1cccc(F)c1	–	–	–	–	–
COc1ccc(-c2cccc(-c3cc(=O)oc4cc(OC)c(OC)c(OC)c34)c2)cc1	·	–	–	–	–
CCN(c1ccccc1)S(=O)(=O)c1ccc(OCc2c(C)noc2C)cc1	–	–	–	–	–
CCN(CC)CCNc1ccnc2cc(Cl)ccc12	48	–	–	–	–
O=C(Nc1c2ccccc2nc2ccccc12)C(Cl)(Cl)Cl	38	·	·	·	·
COc1c(C)cc(Br)cc1C(=O)Nc1ccc(C)cc1[N+](=O)[O-]	–	–	–	–	–
CC(C)CN(C(=O)c1cc([N+](=O)[O-])cc([N+](=O)[O-])c1)C1CCS(=O)(=O)C1 (configuration not stated)	·	–	–	–	–
C[C@H](CO)N1C[C@H](C)[C@H](CN(C)C(=O)c2ccccn2)Oc2ncc(Br)cc2C1=O	·	–	–	–	–
Nc1cccc(N2C(=O)c3cccc4c(N)ccc(c34)C2=O)c1	–	–	30	–	–
CCCCn1c(NS(=O)(=O)c2ccccc2)c(S(=O)(=O)c2ccc(C)cc2)c2nc3ccccc3nc21	–	–	–	17	–
Cc1ccccc1CS(=O)(=O)Cc1ccc(C(=O)NCCCN2CC(C)CC(C)C2)o1 (configuration not stated)	–	–	–	–	–
